Measurements as given in ChEMBL document CHEMBL1124031, “6-[18F]fluorometaraminol: a radiotracer for in vivo mapping of adrenergic nerves of the heart” (J Med Chem, 1988).

Assays:
Rattus norvegicus [1] = organism: Rattus norvegicus; test: Concentration of compound in blood of rats, pretreated with desmethylimipramine, assessed using [18F]- as radiotracer;Dose/g; assay type: ADME, organism-based; conditions: in vivo
Outline: (§1)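 Female Sprague–Dawley rats (230–290 g) got DMI·HCl 10 mg/kg ip, or an equal volume of saline ip for controls, 30 min before iv [18F] tracer (5 µCi). Killed 1.5 h after tracer. Duplicate tissue samples were weighed and gamma counted. Values are decay-corrected % dose/g normalized to 250 g body weight, mean ± SEM, four rats per group.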

Rattus norvegicus [2] = organism: Rattus norvegicus; test: Concentration of compound in left atrium of rats, pretreated with desmethylimipramine, assessed using [18F]- as radiotracer;Dose/g; assay type: ADME, organism-based, Cardiac atrium; conditions: in vivo; outline: as §1
Rattus norvegicus [3] = organism: Rattus norvegicus; test: Concentration of compound in left ventricle of rats, pretreated with desmethylimipramine, assessed using [18F]- as radiotracer;Dose/g; assay type: ADME, organism-based, Heart left ventricle; conditions: in vivo; outline: as §1
Rattus norvegicus [4] = organism: Rattus norvegicus; test: Concentration of compound in liver of rats, pretreated with desmethylimipramine, assessed using [18F]- as radiotracer;Dose/g; assay type: ADME, organism-based; conditions: in vivo; outline: as §1
Rattus norvegicus [5] = organism: Rattus norvegicus; test: Concentration of compound in right atrium of rats, pretreated with desmethylimipramine, assessed using [18F]- as radiotracer;Dose/g; assay type: ADME, organism-based, Cardiac atrium; conditions: in vivo; outline: as §1
Rattus norvegicus [6] = organism: Rattus norvegicus; test: Concentration of compound in right ventricle of rats, pretreated with desmethylimipramine, assessed using [18F]- as radiotracer;Dose/g; assay type: ADME, organism-based, Heart right ventricle; conditions: in vivo; outline: as §1
Rattus norvegicus [7] = organism: Rattus norvegicus; test: Concentration of compound in spleen of rats, pretreated with desmethylimipramine, assessed using [18F]- as radiotracer;Dose/g; assay type: ADME, organism-based; conditions: in vivo; outline: as §1
Rattus norvegicus [8] = organism: Rattus norvegicus; test: Desmethylimipramine blockade of compound with [3H]-NE as radiotracer, and percentage change was measured in rat left ventricle; assay type: functional, Heart left ventricle
Outline: (§2)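 Comparison study with [3H]NE (levo-[7-3H], 15–20 Ci/mmol) as tracer in female Sprague–Dawley rats (230–290 g). Rats were pretreated with DMI·HCl 10 mg/kg ip, or an equal volume of saline ip, 30 min before iv tracer. Value is the percent change in tissue tracer concentration versus saline controls; five rats per group.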

Rattus norvegicus [9] = organism: Rattus norvegicus; test: Desmethylimipramine blockade of compound with [3H]NE as radiotracer, and percentage change was measured in rat right atrium; assay type: functional, Cardiac atrium; outline: as §2
Rattus norvegicus [10] = organism: Rattus norvegicus; test: Desmethylimipramine blockade of compound with [3H]NE as radiotracer, and percentage change was measured in rat right ventricle; assay type: functional, Heart right ventricle; outline: as §2
Rattus norvegicus [11] = organism: Rattus norvegicus; test: Desmethylimipramine blockade of compound with [3H]NE as radiotracer, and percentage change was measured in rat spleen; assay type: functional; outline: as §2
Rattus norvegicus [12] = organism: Rattus norvegicus; test: Desmethylimipramine blockade of compound with [3H]NE as radiotracer, and percentage change was measured in rat blood; assay type: functional; outline: as §2
Rattus norvegicus [13] = organism: Rattus norvegicus; test: Desmethylimipramine blockade of compound with [3H]NE as radiotracer, and percentage change was measured in rat left atrium; assay type: functional, Cardiac atrium; outline: as §2

CC(N)C(O)c1cc(O)ccc1F (stereo not drawn)
Dose (Rattus norvegicus [1]): 0.12%
Dose (Rattus norvegicus [2]): 0.24%
Dose (Rattus norvegicus [3]): 0.15%
Dose (Rattus norvegicus [4]): 0.77%
Dose (Rattus norvegicus [5]): 0.24%
Dose (Rattus norvegicus [6]): 0.2%
Dose (Rattus norvegicus [7]): 0.2%
Change (Rattus norvegicus [8]): -97%
Change (Rattus norvegicus [9]): -95%
Change (Rattus norvegicus [10]): -96%
Change (Rattus norvegicus [11]): -86%
Change (Rattus norvegicus [12]): 55%
Change (Rattus norvegicus [13]): -95%
